The list is not random: actives were taken first. Their share in the collection is about 0.77%.
bIAP act = intestinal alkaline phosphatase (bovine) activation; purified bovine IAP, CDP-star luminescence, 30 min; active compounds read high; fold of DMSO-control signal, blank-subtracted; activation factor at 20 µM; AID 1016; hit rate 0.17% among 200,000;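 active = activation factor of 2 or more at 20 µM, a signal rise over negative controls twice the positive control's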
hIAP act = human IAP activation; hit rate 0.16% among 330,000; activation factor at 10 µM; AID 2524; P09923; purified human IAP, CDP-Star luminescence, 30 min; active compounds read high; 1 = vehicle-only enzyme, 0 = enzyme-free background;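 active = activation factor of the enzyme at least 2-fold when tested at 20 µM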
Target sequence (P09923 whole entry, looked up): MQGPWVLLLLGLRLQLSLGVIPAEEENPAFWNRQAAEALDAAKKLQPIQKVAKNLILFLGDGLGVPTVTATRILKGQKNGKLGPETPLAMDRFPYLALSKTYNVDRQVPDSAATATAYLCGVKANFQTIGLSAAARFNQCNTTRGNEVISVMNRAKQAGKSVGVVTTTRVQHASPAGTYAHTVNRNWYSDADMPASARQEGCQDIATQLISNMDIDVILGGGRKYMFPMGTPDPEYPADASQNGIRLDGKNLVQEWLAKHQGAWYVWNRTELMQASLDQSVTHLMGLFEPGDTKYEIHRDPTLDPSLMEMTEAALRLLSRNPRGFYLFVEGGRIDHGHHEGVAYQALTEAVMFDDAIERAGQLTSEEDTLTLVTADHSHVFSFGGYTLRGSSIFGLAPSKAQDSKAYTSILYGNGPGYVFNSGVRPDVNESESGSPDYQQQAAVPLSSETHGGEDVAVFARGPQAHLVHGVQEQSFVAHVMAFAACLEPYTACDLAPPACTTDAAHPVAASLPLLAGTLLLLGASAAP
mIAP act = increases mouse intestinal alkaline phosphatase activity. muIAP, CDP-Star luminescence, 30 min; active compounds read high; 1 = vehicle-only enzyme signal, 0 = enzyme-free wells. hit rate 0.24% among 330,000. activation factor at 10 µM. AID 2805;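 active = activation factor of at least 2 at 20 µM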
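also added = chemiluminescent substrate CDP-Star | test system = mouse IAP enzyme | signal = chemiluminescence readout | compound = DMSO-dissolved test compounds | incubation = 30 min at room temperature | benchmarks = DMSO wells, no-enzyme wells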
hIAP inh = human IAP inhibition. P09923. purified IAP, CDP-Star luminescence, 30 min. inhibition, % at 10 µM. hit rate 0.12% among 330,000. AID 2544;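 active = inhibition reaching a set limit with compound at 10 µM in the primary screen, cut at about 35% in these data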;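 note: plate controls were DMSO wells with enzyme for no effect and no-enzyme buffer wells for full effect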
mIAP inh = mouse IAP inhibition. purified mouse IAP, CDP-Star luminescence, 30 min. inhibition, % at 10 µM. hit rate 0.2% among 330,000;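 active = inhibition of at least 40% at 10 µM in the primary screen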;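 note: plate controls were DMSO with enzyme for no effect and no enzyme wells for full effect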
bIAP inh = intestinal alkaline phosphatase (bovine) inhibition; AID 1019; inhibition, % at 20 µM; 190,000 tested, under 10 active; purified bovine IAP, CDP-star luminescence, 30 min;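 active = over 50% inhibition of intestinal alkaline phosphatase at 20 µM in the single-dose screen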
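Assay system: bovine IAP enzyme; medium: DEA buffer 100 mM, pH 9.8, with MgCl2 1.0 mM, ZnCl2 0.02 mM; doses: 20 µM single dose; incubation: enzyme reaction for 30 min at room temperature; detection: CDP-star luminescence signal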
hIAP act confirm = human IAP activation confirmation | shares compounds with hIAP act | hit rate 10% among 880 | AID 434926 | activation (%Activity, negative = activation), % at 8.3 µM | purified IAP, CDP-Star luminescence, 30 min; active compounds read low;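 active = at least twofold enzyme activation in any of six single-dose repeats, which the averaged readout prints as negative percent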
An asterisk follows results filed as active; i = inactive; / = no result given.

SMILES | bIAP act | hIAP act | mIAP act | hIAP inh | mIAP inh | bIAP inh | hIAP act confirm
Cc1ccc(NS(=O)(=O)c2ccc3[nH]c(=O)oc3c2)cc1Cl | / | 0.93 | 0.8 | 8 | 20 | / | /
O=C(Nc1ccccc1)Nc1ccc(O)c2ccccc12 | / | 1 | 0.89 | -2 | 11 | / | /
Cc1ccc(NC(=O)C2=NNC(=O)CC2)cc1S(=O)(=O)Nc1ccc(SC(F)F)cc1 | / | 0.94 | 0.92 | 6 | 8 | / | /
CC(C)NC(=O)/C(C#N)=C\c1ccc(N(C)C)o1 | 0.6 | 0.65 | 0.85 | 35* | 15 | 40 | 4
COC1=C/C(=C/c2c(N)n3c(nc2=O)sc2cc(S(C)(=O)=O)ccc23)C=CC1=O | / | 0.71 | 0.74 | 29 | 26 | / | /
CN(C)c1nc(NC(C)(C)C)nc(SCC(=O)Nc2ccccc2)n1 | 1.1 | 0.95 | 1.2 | 5 | -16 | -7 | /
COc1ccc(CN(C)C(=O)c2ccc3c(=O)n4c(nc3c2)CCC4)cc1 | / | 0.98 | 0.97 | 2 | 3 | / | /
Cc1nnc(NC(=O)C2CC(=O)N(c3ccc4c(c3)OCCO4)C2)s1 (stereo not drawn) | / | 1 | 1 | -2 | -1 | / | /
C[C@@H](NC(=O)c1[nH]cnc1C(=O)Nc1nccs1)c1ccccc1 | / | 2.2* | 0.97 | -124 | 3 | / | 12
CC(NS(=O)(=O)c1ccc(Br)cc1)C(=O)Nc1nc2ccccc2[nH]1 (stereo not drawn) | / | 2.1* | 0.88 | -112 | 12 | / | 67
Cc1ccc(NC(=O)CSc2nnc(-c3cccs3)o2)cc1S(=O)(=O)N(C)C | 1.3 | 1 | 0.97 | -1 | 3 | -34 | /
COc1ccc(CCNc2c3ccccc3nc3ccccc23)cc1OC | / | 0.92 | 1.2 | 8 | -22 | / | /
Cc1nc2c3ccccc3nc(NNC(=O)CCC(=O)N3CCC(C)CC3)n2n1 | / | 2.3* | 0.98 | -133 | 2 | / | 1
Cn1cc(C(=O)N2CCc3ccccc32)cn1 | 0.9 | 2.1* | 0.87 | -111 | 13 | 10 | 2
Cc1ccc(-c2cc(C(=O)N/N=C/c3ccccc3O)n[nH]2)o1 | / | 3.1* | 0.84 | -214 | 16 | / | 39
COc1ccccc1C(=O)NCC(=O)NCc1cc(=O)n(C)c(=O)n1C | / | 0.61 | 0.94 | 39* | 6 | / | -5
C/C(=N/NC(=O)c1cc(-c2ccc(Br)s2)[nH]n1)c1ccco1 | 1 | 2.1* | 0.95 | -114 | 5 | -4 | -3
O=C(/C=C/c1ccc(O)cc1)c1ccc(NC2=C(N3CCCCC3)C(=O)c3ccccc3C2=O)cc1 | 0.6 | 0.65 | 0.71 | 35* | 29 | 35 | 0
Cc1ccc(NC(=O)NCCCCc2ccccc2)cc1 | / | 1.1 | 1.6 | -8 | -62 | / | /
COc1ccc(OCC(=O)NNC(=O)c2nn(C)c(=O)c3ccccc23)cc1 | 1.1 | 1.2 | 0.91 | -22 | 9 | -6 | /
O=C(Nc1ccc(OC(F)(F)F)cc1)NC1CCC(Oc2ccc(C(=O)O)cc2)CC1 (stereo not drawn) | / | 3.8* | 1.3 | -280 | -33 | / | -35
Cn1cc(CNCc2cnc3ccccn23)c(-c2ccc(Oc3ccccc3)cc2)n1 | 1.2 | 2.7* | 0.99 | -169 | 1 | -17 | 2
COc1cc(OC)c(CNC2CCCCCC2)cc1Br | 1.1 | 1.1 | 0.99 | -8 | 1 | -10 | /
C=CCN1C(=O)C2(NNc3ccccc3O2)c2ccccc21 (stereo not drawn) | 3.9* | 6.7* | 1.1 | i | -6 | -286 | -93*
NC(=O)c1nc(-c2ccco2)nc2c1[nH]c(=O)n2-c1ccc(Cl)c(Cl)c1 | / | 2.1* | 0.71 | -105 | 29 | / | -68
SMILES | bIAP act | hIAP act | mIAP act | hIAP inh | mIAP inh | bIAP inh | hIAP act confirm
CC(C)(C)c1ccc(C(=O)Nc2ccc(CN3CCS(=O)(=O)CC3)cc2)cc1 | / | 0.61 | 0.96 | 39* | 4 | / | -54
CC1CCCCC1NC(=O)COC(=O)c1ccccc1NC(=O)c1ccco1 (stereo not drawn) | 1.1 | 0.18 | 1 | 82* | -2 | -12 | 3
Cc1cc(-n2c(SCC(=O)Nc3ccc(F)c(F)c3)nc3n[nH]c(C)c3c2=N)ccc1Cl | / | 2.1* | 1.1 | -107 | -14 | / | -40
OCCN1CCN(C2CCC(c3ccc(F)cc3)c3ccc(F)cc32)CC1 (stereo not drawn) | / | 0.88 | 1 | 12 | -1 | / | /
Cc1cccc(NC(=O)c2ccc(N(C)C3CCCCC3)c([N+](=O)[O-])c2)n1 | 0.8 | 0.83 | 0.86 | 17 | 14 | 17 | /
COC(=O)C1=C[C@@H](C(=O)OC)[C@@H]2C3=C(C(=O)C2(C)C)[C@H](c2ccccc2)[C@@H]2C(=O)N(C)C(=O)[C@@H]2[C@@H]3C1 | / | 0.89 | 1 | 11 | -1 | / | /
Cc1ccc(OCC(=O)Nc2cccc(O)c2)cc1C | 1 | 0.95 | 0.94 | 5 | 6 | -4 | /
CNC(=O)c1[nH]cnc1C(=O)Nc1ccccc1 | / | 1.4 | 0.89 | -40 | 11 | / | /
COc1cc(/C=C2\C(=O)N(c3ccc(NC(C)=O)cc3)N=C2c2ccccc2)ccc1O | 0.7 | 0.63 | 0.7 | 37* | 30 | 29 | -8
O=C(CN1CCN(C(=O)C2COc3ccccc3O2)CC1)Nc1ccccc1 (stereo not drawn) | / | 0.6 | 0.91 | 40* | 9 | / | -9
O=C(CCc1ccccc1)Nc1ccnn1C1CCN(C/C=C/c2ccccc2)CC1 | / | 1.9 | 1.5 | -89 | -53 | / | /
c1ccc2c3c(cc(N4CCOCC4)c2c1)OC1(N2CCOCC2)CCCCC1O3 (stereo not drawn) | 1.1 | 0.15 | 0.9 | 85* | 10 | -8 | -5
COc1cc(C(=O)NC(=S)NNC(=O)c2cnccn2)cc(OC)c1OC | 0.7 | 2.2* | 0.76 | -116 | 24 | 31 | -22
O=C(Nc1ccc(F)cc1F)Nc1ccc(F)cc1F | 1 | 1.2 | 1.1 | -16 | -9 | -2 | /
CC(=O)Nc1ccc(C=NNc2ccc([N+](=O)[O-])cc2S(=O)(=O)Nc2ccccc2C(=O)O)cc1 | / | 0.89 | 0.68 | 11 | 32 | / | /
O=C(NNC(=S)NCc1ccco1)c1ccccc1Br | / | 2.3* | 0.84 | -126 | 16 | / | 41
CCOC(=O)C(O)(CC(=O)c1ccc(OC)cc1)C(F)(F)F (stereo not drawn) | 1.1 | 0.82 | 1 | 18 | -3 | -5 | /
COC(=O)c1ccc(N/C(C)=C/C(=O)c2ccc(C)o2)cc1 | 1 | 0.64 | 0.89 | 36* | 12 | 2 | -3
COc1cc(/C=C2\SC(=S)N(N(C)c3ccccc3)C2=O)ccc1O | / | 0.59 | 0.69 | 41* | 30 | / | 60
COc1ccc(-c2c(C)n([O-])c3c([n+]2=O)CCCC3)cc1 | 1 | 2.2* | 0.99 | -122 | 1 | 1 | 5
COc1ccc(NC(=O)CSCc2cc(=O)n3c(C)csc3n2)cc1 | / | 1.1 | 1 | -7 | -4 | / | /
